What was measured:
Format in all cases: functional
SK-MEL-2 = assay: Growth inhibition of human SK-MEL-2 cells after 48 hrs; conditions: SK-MEL-2, 48 h
How it was run: (§1)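 NCI-60 human tumour cell line panel screen run at the US National Cancer Institute under its standard cytotoxicity protocol. It covers leukaemia, NSCLC, colon, CNS, melanoma, ovarian, renal, prostate and breast lines. An initial single-dose test was followed by five-dose testing with 48 h compound exposure.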

Staphylococcus aureus = assay: Antimicrobial activity against Staphylococcus aureus assessed as inhibition at 20 ug/6 mm disk after 1 to 2 days by agar diffusion assay
How it was run: (§2)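 Standard agar diffusion: 6-mm paper disks loaded with 20 µg of compound were placed on inoculated plates. Inhibition-zone diameter (mm) was read after 1 and 2 days of growth.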

ACHN = assay: Growth inhibition of human ACHN cells after 48 hrs; how it was run: as §1
SNB-19 = assay: Growth inhibition of human SNB19 cells after 48 hrs; conditions: SNB-19, 48 h
How it was run: (§3)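 Run by the NCI 58-cell-line screen under its standard cytotoxicity protocol. Compounds were first tested at a single dose, then at five doses. Cells were exposed to compound for 48 h.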

HT-29 = assay: Growth inhibition of human HT-29 cells after 48 hrs; conditions: HT-29, 48 h; how it was run: as §1
SN12C = assay: Growth inhibition of human SN12C cells after 48 hrs; how it was run: as §3
Mycolicibacterium phlei = assay: Antimicrobial activity against Mycobacterium phlei assessed as inhibition at 20 ug/6 mm disk after 1 to 2 days by agar diffusion assay; how it was run: as §2
[1] = Growth inhibition of human RXF393 cells after 48 hrs; conditions: RXF 393, 48 h; how it was run: as §1
MDA-MB-231 = assay: Growth inhibition of human MDA-MB-231 cells after 48 hrs; conditions: MDA-MB-231, 48 h; how it was run: as §1
M14 = assay: Growth inhibition of human M14 cells after 48 hrs; conditions: M14, 48 h; how it was run: as §1
Micrococcus luteus = assay: Antimicrobial activity against Micrococcus luteus assessed as inhibition at 20 ug/6 mm disk after 1 to 2 days by agar diffusion assay; how it was run: as §2
MDA-MB-468 = assay: Growth inhibition of human MDA-MB-468 cells after 48 hrs; conditions: MDA-MB-468, 48 h; how it was run: as §1
SF-268 = assay: Growth inhibition of human SF268 cells after 48 hrs; conditions: SF-268, 48 h; how it was run: as §1
[2] = Growth inhibition of human HCT116 cells after 48 hrs; conditions: HCT-116, 48 h; how it was run: as §1
NCI-H522 = assay: Growth inhibition of human NCI-H522 cells after 48 hrs; conditions: NCI-H522, 48 h; how it was run: as §1
[3] = Growth inhibition of human OVCAR4 cells after 48 hrs; conditions: OVCAR-4, 48 h; how it was run: as §1
[4] = read-out: pLC50 (the source's name) (converted)

CC1=C(SCCC(=O)OCC(=O)NCCC[Te]c2ccccc2)C(=O)c2ccccc2C1=O
GI50 (SK-MEL-2): 2090 nM
CC50 (SK-MEL-2; [4]): 12.9 µM
TGI (SK-MEL-2; read-out: pTGI (converted)): 4.79 µM
diameter of the inhibition zone (DIZ) (Staphylococcus aureus): 13 mm
GI50 (ACHN): 2820 nM
LC50 (ACHN): 40.7 µM
TGI (ACHN; read-out: pTGI (converted)): 11 µM
GI50 (SNB-19): 2630 nM
CC50 (SNB-19; [4]): 42.7 µM
TGI (SNB-19; read-out: pTGI (converted)): 10.2 µM
GI50 (HT-29): 3.31 µM
CC50 (HT-29; [4]): > 100 µM
TGI (HT-29; read-out: pTGI (converted)): 11 µM
GI50 (SN12C): 1860 nM
LC50 (SN12C): 31.6 µM
TGI (SN12C; read-out: pTGI (converted)): 6.17 µM
diameter of the inhibition zone (DIZ) (Mycolicibacterium phlei): 16 mm
GI50 [1]: 1740 nM
LC50 [1]: 12.9 µM
TGI ([1]; read-out: pTGI (converted)): 4.37 µM
GI50 (MDA-MB-231): 1860 nM
LC50 (MDA-MB-231): 9.55 µM
TGI (MDA-MB-231; read-out: pTGI (converted)): 4.27 µM
GI50 (M14): 2040 nM
CC50 (M14; [4]): 17 µM
TGI (M14; read-out: pTGI (converted)): 5.13 µM
diameter of the inhibition zone (DIZ) (Micrococcus luteus): 11 mm
GI50 (MDA-MB-468): 1660 nM
LC50 (MDA-MB-468): 7.08 µM
TGI (MDA-MB-468; read-out: pTGI (converted)): 3.39 µM
GI50 (SF-268): 3.02 µM
CC50 (SF-268; [4]): 37.2 µM
TGI (SF-268; read-out: pTGI (converted)): 9.55 µM
GI50 [2]: 1660 nM
CC50 [2, 4]: 11.5 µM
TGI ([2]; read-out: pTGI (converted)): 4.17 µM
GI50 (NCI-H522): 2510 nM
CC50 (NCI-H522; [4]): 47.9 µM
TGI (NCI-H522; read-out: pTGI (converted)): 10.2 µM
GI50 [3]: 2140 nM
LC50 [3]: 29.5 µM
TGI ([3]; read-out: pTGI (converted)): 7.41 µM

Reference: ChEMBL document CHEMBL3351600, “Sulfur, selenium and tellurium pseudopeptides: synthesis and biological evaluation” (Bioorg Med Chem, 2014)
